{"source": "ChEMBL document CHEMBL4390662", "about": "“Design, synthesis and biological evaluation of novel α-acyloxy carboxamides via Passerini reaction as caspase 3/7 activators” (Eur J Med Chem, 2019)", "key": {"[1]": {"tested_on": "HepG2", "test": "Induction of apoptosis in human HepG2 cells assessed as total apoptotic cells at IC50 incubated for 72 hrs by annexin V/propidium iodide staining based flow cytometry (reference value: 0.169 +/- 0.02%)", "assay_type": "functional"}, "[2]": {"tested_on": "MCF7", "test": "Induction of apoptosis in human MCF7 cells assessed as late apoptotic cells level at IC50 incubated for 72 hrs by annexin V/propidium iodide staining based flow cytometry (reference value: 0.01%)", "assay_type": "functional"}, "[3]": {"tested_on": "HepG2", "test": "Induction of apoptosis in human HepG2 cells assessed as early apoptotic cells level at IC50 incubated for 72 hrs by annexin V/propidium iodide staining based flow cytometry (reference value: 0.05%)", "assay_type": "functional"}, "[4]": {"tested_on": "HepG2", "test": "Induction of apoptosis in human HepG2 cells assessed as early apoptotic cells at IC50 incubated for 72 hrs by annexin V/propidium iodide staining based flow cytometry (reference value: 0.78 +/- 0.09%)", "assay_type": "functional"}, "[5]": {"tested_on": "MCF7", "test": "Induction of apoptosis in human MCF7 cells assessed as early apoptotic cells at IC50 incubated for 72 hrs by annexin V/propidium iodide staining based flow cytometry (reference value: 0.47 +/- 0.01%)", "assay_type": "functional"}, "[6]": {"tested_on": "MCF7", "test": "Induction of apoptosis in human MCF7 cells assessed as viable cells level at IC50 incubated for 72 hrs by annexin V/propidium iodide staining based flow cytometry (reference value: 99.5%)", "assay_type": "functional"}, "[7]": {"tested_on": "NFS-60", "test": "Induction of apoptosis in mouse NFS60 cells assessed as caspase 3/7 activity using DEVD aminoluciferin as substrate at IC50 after 24 hrs […] relative to control", "assay_type": "functional", "procedure,_shortened": "(§1)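 Caspase 3/7 activation measured with Caspase-Glo 3/7 kit using a luminogenic caspase-cleavable substrate. […] Reported as percent activation, mean ± SEM.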"}, "[8]": {"tested_on": "NFS-60", "test": "Induction of apoptosis in mouse NFS60 cells assessed as early apoptotic cells at IC50 incubated for 72 hrs by annexin V/propidium iodide staining based flow cytometry (reference value: 0.02 +/- 0.01%)", "assay_type": "functional"}, "[9]": {"tested_on": "HepG2", "test": "Induction of apoptosis in human HepG2 cells assessed as viable cells level at IC50 incubated for 72 hrs by annexin V/propidium iodide staining based flow cytometry (reference value: 98.97%)", "assay_type": "functional"}, "[10]": {"tested_on": "HepG2", "test": "Cytotoxicity against human HepG2 cells assessed as cell growth inhibition incubated for 72 hrs by MTT assay", "assay_type": "functional, cell-based", "conditions": "HepG2, 72 h", "procedure,_shortened": "(§2)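 Cells grown in RPMI-1640 with 10% FBS and seeded at 5×10^3 per well. After 24 h, serial concentrations given for 72 h at 37°C, 5% CO2. Then 5 mg/mL MTT stock added for 3 h, formazan dissolved in DMSO, A570 read. IC50 calculated from the curves.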"}, "[11]": {"tested_on": "NFS-60", "test": "Induction of apoptosis in mouse NFS60 cells assessed as late apoptotic cells at IC50 incubated for 72 hrs by annexin V/propidium iodide staining based flow cytometry (reference value: 0.015 +/- 0.01%)"}, "[12]": {"tested_on": "MCF7", "test": "Induction of apoptosis in human MCF7 cells assessed as total apoptotic cells at IC50 incubated for 72 hrs by annexin V/propidium iodide staining based flow cytometry (reference value: 0.48 +/- 0.01%)", "assay_type": "functional"}, "[13]": {"tested_on": "HepG2", "test": "Induction of apoptosis in human HepG2 cells assessed as late apoptotic cells level at IC50 incubated for 72 hrs by annexin V/propidium iodide staining based flow cytometry (reference value: 0.1%)", "assay_type": "functional"}, "[14]": {"tested_on": "HepG2", "test": "Induction of apoptosis in human HepG2 cells assessed as caspase 3/7 activity using DEVD aminoluciferin as substrate at IC50 after 24 hrs by fluorescence assay relative to control", "assay_type": "functional", "procedure,_shortened": "as §1"}, "[15]": {"tested_on": "WI-38", "test": "Cytotoxicity against human WI38 cells assessed as cell growth inhibition incubated for 72 hrs by MTT assay", "assay_type": "cell-based", "procedure,_shortened": "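Wi-38 fibroblasts grown in DMEM with 10% FBS and seeded at 5×10^3 per well. Attachment 24 h, then serial concentrations for 72 h at 37°C, 5% CO2. MTT stock (5 mg/mL) added for 3 h at 37°C, DMSO solubilization, absorbance at 570 nm. IC50 estimated.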"}, "[16]": {"tested_on": "MCF7", "test": "Induction of apoptosis in human MCF7 cells assessed as early apoptotic cells level at IC50 incubated for 72 hrs by annexin V/propidium iodide staining based flow cytometry (reference value: 0.01%)", "assay_type": "functional"}, "[17]": {"tested_on": "MCF7", "test": "Induction of apoptosis in human MCF7 cells assessed as necrotic cells level at IC50 incubated for 72 hrs by annexin V/propidium iodide staining based flow cytometry (reference value: 0.48%)", "assay_type": "functional"}, "[18]": {"tested_on": "MCF7", "test": "Induction of apoptosis in human MCF7 cells assessed as caspase 3/7 activity using DEVD aminoluciferin as substrate at IC50 after 24 hrs […] relative to control", "assay_type": "functional", "procedure,_shortened": "as §1"}, "[19]": {"tested_on": "NFS-60", "test": "Induction of apoptosis in mouse NFS60 cells assessed as necrotic cells level at IC50 incubated for 72 hrs by annexin V/propidium iodide staining based flow cytometry (reference value: 0.01%)", "assay_type": "functional"}, "[20]": {"tested_on": "NFS-60", "test": "Induction of apoptosis in mouse NFS60 cells assessed as total apoptotic cells at IC50 incubated for 72 hrs by annexin V/propidium iodide staining based flow cytometry (reference value: 0.495 +/- 0.01%)", "assay_type": "functional"}, "[21]": {"tested_on": "HepG2", "test": "Induction of apoptosis in human HepG2 cells assessed as necrotic cells level at IC50 incubated for 72 hrs by annexin V/propidium iodide staining based flow cytometry (reference value: 0.87%)", "assay_type": "functional"}, "[22]": {"tested_on": "NFS-60", "test": "Induction of apoptosis in mouse NFS60 cells assessed as late apoptotic cells level at IC50 incubated for 72 hrs by annexin V/propidium iodide staining based flow cytometry (reference value: 0.01%)", "assay_type": "functional"}, "[23]": {"tested_on": "MCF7", "test": "Induction of apoptosis in human MCF7 cells assessed as late apoptotic cells at IC50 incubated for 72 hrs by annexin V/propidium iodide staining based flow cytometry (reference value: 0.01 +/- 0.001%)", "assay_type": "functional"}, "[24]": {"tested_on": "NFS-60", "test": "Induction of apoptosis in mouse NFS60 cells assessed as viable cells level at IC50 incubated for 72 hrs by annexin V/propidium iodide staining based flow cytometry (reference value: 99.52%)", "assay_type": "functional"}, "[25]": {"tested_on": "HepG2", "test": "Induction of apoptosis in human HepG2 cells assessed as late apoptotic cells at IC50 incubated for 72 hrs by annexin V/propidium iodide staining based flow cytometry (reference value: 0.1 +/- 0.001%)", "assay_type": "functional"}, "[26]": {"tested_on": "NFS-60", "test": "Induction of apoptosis in mouse NFS60 cells assessed as early apoptotic cells level at IC50 incubated for 72 hrs by annexin V/propidium iodide staining based flow cytometry (reference value: 0.46%)", "assay_type": "functional"}, "[27]": {"tested_on": "NFS-60", "test": "Cytotoxicity against mouse NFS60 cells assessed as cell growth inhibition incubated for 72 hrs by MTT assay", "assay_type": "functional, cell-based", "conditions": "NFS-60, 72 h", "procedure,_shortened": "as §2"}}}
{"smiles": "COc1cccc2c1C(=O)c1c(O)c3c(c(O)c1C2=O)C[C@@](O)(C(=O)CO)C[C@@H]3O[C@H]1C[C@H](N)[C@H](O)[C@H](C)O1", "note": "[DOXORUBICIN]", "values": [{"measurement": "Activity", "setting": "[1]", "value": 36.08, "unit": "%"}, {"measurement": "Activity", "setting": "[2]", "value": 18.78, "unit": "%"}, {"measurement": "Activity", "setting": "[3]", "value": 10.54, "unit": "%"}, {"measurement": "Activity", "setting": "[4]", "value": 10.59, "unit": "%"}, {"measurement": "Activity", "setting": "[5]", "value": 13.53, "unit": "%"}, {"measurement": "Activity", "setting": "[6]", "value": 60.42, "unit": "%"}, {"measurement": "Activity", "setting": "[7]", "value": 45.39, "unit": "%"}, {"measurement": "Activity", "setting": "[8]", "value": 11.379, "unit": "%"}, {"measurement": "Activity", "setting": "[9]", "value": 53.61, "unit": "%"}, {"measurement": "IC50", "setting": "[10]", "value": 10, "unit": "nM"}, {"measurement": "Activity", "setting": "[11]", "value": 23.215, "unit": "%"}, {"measurement": "Activity", "setting": "[12]", "value": 33.974, "unit": "%"}, {"measurement": "Activity", "setting": "[13]", "value": 23.91, "unit": "%"}, {"measurement": "Activity", "setting": "[14]", "value": 48.09, "unit": "%"}, {"measurement": "IC50", "setting": "[15]; Homo sapiens, WI-38, 72 h", "value": 26.6, "unit": "nM"}, {"measurement": "EC100", "setting": "[15]; human, wi-38, 72 h", "value": 0.0121, "unit": "µM"}, {"measurement": "Activity", "setting": "[16]", "value": 5.92, "unit": "%"}, {"measurement": "Activity", "setting": "[17]", "value": 14.88, "unit": "%"}, {"measurement": "Activity", "setting": "[18]", "value": 42.94, "unit": "%"}, {"measurement": "Activity", "setting": "[19]", "value": 12.76, "unit": "%"}, {"measurement": "Activity", "setting": "[20]", "value": 34.595, "unit": "%"}, {"measurement": "Activity", "setting": "[21]", "value": 11.94, "unit": "%"}, {"measurement": "Activity", "setting": "[22]", "value": 21.62, "unit": "%"}, {"measurement": "Activity", "setting": "[23]", "value": 20.445, "unit": "%"}, {"measurement": "Activity", "setting": "[24]", "value": 58.34, "unit": "%"}, {"measurement": "Activity", "setting": "[25]", "value": 25.49, "unit": "%"}, {"measurement": "Activity", "setting": "[26]", "value": 7.27, "unit": "%"}, {"measurement": "IC50", "setting": "[27]", "value": 13, "unit": "nM"}]}
